Test [1] deals with Pectobacterium carotovorum. The experiment in a line: Antimicrobial activity against Erwinia carotovora at 27 to 28 degC after 24 hrs in dark. In kind it is functional. The method in brief: (§1)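 MIC by microtiter bioassay scoring inhibition of spore germination or cell growth. Compounds in MeOH were dried in the wells, then 100 µL of spore or cell suspension (10^4 spores/mL or cells/mL) in appropriate medium was added. The top concentration tested was 230 to 590 µM. Controls were untreated suspension and sterile medium. Growth was scored visually on a 0–3 scale. Run in triplicate, repeated once.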

For the next test, the system named is Drechslera. The experiment in a line: Antimicrobial activity against Drechslera sorokiniana at 27 to 28 degC after 48 hrs in dark. It counts as functional. The method in brief:
as §1

Another test concerns Staphylococcus aureus. As to the kind of experiment: Antimicrobial activity against Staphylococcus aureus at 37 degC after 24 hrs in dark. In kind it is functional. The method in brief: as §1
For a further test, the system named is Fusarium culmorum. The experiment in a line: Antimicrobial activity against Fusarium culmorum at 27 to 28 degC after 72 hrs in dark. It counts as functional. The method in brief:
as §1

A further test has as its system Aspergillus fumigatus. The experiment in a line: Antimicrobial activity against Aspergillus fumigatus up to 590 uM at 27 to 28 degC after 96 hrs in dark. In kind it is functional, organism-based. The method in brief:
as §1

Test [2] deals with Pseudomonas savastanoi pv. savastanoi. The experiment in a line: Antimicrobial activity against Pseudomonas savastanoi pv. savastanoi up to 590 uM at 27 to 28 degC after 24 hrs in dark. In kind it is functional, organism-based. The method in brief: as §1
A further test concerns Candida albicans. The experiment in a line: Antimicrobial activity against Candida albicans up to 590 uM at 37 degC after 24 hrs in dark. In kind it is functional, organism-based. The method in brief: as §1

≈ marks a conversion by molar mass, not a printed value. Calls of active or inactive are those of the source.

A word on the MIC: it is the smallest concentration in the dilution series that meets the test's criterion for growth inhibition. With `COC[C@@H]1NC(=O)[C@@H]2CCCNN2C(=O)[C@H](C(C)C)OC(=O)[C@@H](C2(C)CC2)NC(=O)[C@@H]2C[C@@]3(O)c4ccc(Cl)c(Cl)c4N[C@H]3N2C(=O)[C@@H]([C@H](O)CC(=O)O)NC1=O` [KUTZNERIDE 5], the minimum inhibitory concentration (MIC) is 120 µM (≈ 101 µg/mL) in test [1], more than 240 µM against Drechslera, 120 µM (≈ 101 µg/mL) against Staphylococcus aureus and more than 240 µM against Fusarium culmorum.
Turning to `CN[C@@H]1[C@H](O[C@H]2[C@H](O[C@H]3[C@H](O)[C@@H](O)[C@H](N=C(N)N)[C@@H](O)[C@@H]3N=C(N)N)O[C@@H](C)[C@]2(O)C=O)O[C@@H](CO)[C@H](O)[C@H]1O` [STREPTOMYCIN], the minimum inhibitory concentration (MIC) against Staphylococcus aureus stood at 17 µM (≈ 9.89 µg/mL).
On to `COC[C@@H]1NC(=O)[C@@H]2C[C@@H](Cl)CNN2C(=O)[C@H](C(C)(C)C)OC(=O)[C@@H](C2(C)CC2)NC(=O)[C@@H]2C[C@@]3(O)c4ccc(Cl)c(Cl)c4N[C@H]3N2C(=O)[C@@H]([C@H](O)CC(=O)O)NC1=O` [KUTZNERIDE 8], for which the minimum inhibitory concentration (MIC) was 6 µM (≈ 5.34 µg/mL) in test [1], 230 µM (≈ 205 µg/mL) against Drechslera, 6 µM (≈ 5.34 µg/mL) in the test on Staphylococcus aureus and 110 µM (≈ 97.8 µg/mL) against Fusarium culmorum.
Regarding `C[C@@H]1[C@H](O)[C@@H](C)/C=C/C=C/C=C/C=C/C=C/C=C/C=C/[C@H](O[C@@H]2O[C@H](C)[C@@H](O)[C@H](N)[C@@H]2O)C[C@@H]2O[C@](O)(C[C@@H](O)C[C@@H](O)[C@H](O)CC[C@@H](O)C[C@@H](O)CC(=O)O[C@H]1C)C[C@H](O)[C@H]2C(=O)O` [AMPHOTERICIN B], the MIC with Drechslera came to 4 µM (≈ 3.7 µg/mL); in the test with Fusarium culmorum, 40 µM (≈ 37 µg/mL).
For `COC[C@@H]1NC(=O)[C@@H]2CCCNN2C(=O)[C@H](C(C)(C)C)OC(=O)[C@@H](C2(C)CC2)NC(=O)[C@@H]2C[C@@]3(O)c4ccc(Cl)c(Cl)c4N[C@H]3N2C(=O)[C@@H]([C@H](O)CC(=O)O)NC1=O` [KUTZNERIDE 3], the MIC in test [1] is 12 µM (≈ 10.3 µg/mL); against Drechslera, 260 µM (≈ 222 µg/mL); in the test on Staphylococcus aureus, 9 µM (≈ 7.69 µg/mL); in the test with Fusarium culmorum, 260 µM (≈ 222 µg/mL). Further, the result (with Aspergillus fumigatus; in test [2]; with Candida albicans) was inactive.
As to `COC[C@@H]1NC(=O)[C@@H]2C[C@@H](O)C=NN2C(=O)[C@H](C(C)(C)C)OC(=O)[C@@H](C2(C)CC2)NC(=O)[C@@H]2C[C@@]3(O)c4ccc(Cl)c(Cl)c4N[C@H]3N2C(=O)[C@@H]([C@H](O)CC(=O)O)NC1=O` [KUTZNERIDE 6], the minimum inhibitory concentration (MIC) is more than 230 µM in test [1], more than 400 µM in the test on Drechslera, more than 230 µM in the test with Staphylococcus aureus and more than 230 µM against Fusarium culmorum.
In the case of `COC[C@@H]1NC(=O)[C@@H]2C[C@@H](Cl)CNN2C(=O)[C@H](C(C)(C)C)OC(=O)[C@@H](C2(C)CC2)NC(=O)[C@@H]2C[C@@]3(O)c4ccc(Cl)c(Cl)c4N[C@H]3N2C(=O)[C@@H]([C@@H](O)CC(=O)O)NC1=O` [KUTZNERIDE 2], the MIC worked out at 6 µM (≈ 5.34 µg/mL) in test [1], 110 µM (≈ 97.8 µg/mL) against Drechslera, 6 µM (≈ 5.34 µg/mL) with Staphylococcus aureus and 70 µM (≈ 62.2 µg/mL) against Fusarium culmorum. In addition, the outcome (in the test with Aspergillus fumigatus; in test [2]; with Candida albicans) was inactive.
With `COC[C@@H]1NC(=O)[C@@H]2CCC=NN2C(=O)[C@H](C(C)(C)C)OC(=O)[C@@H](C2(C)CC2)NC(=O)[C@@H]2C[C@@]3(O)c4ccc(Cl)c(Cl)c4N[C@H]3N2C(=O)[C@@H]([C@H](O)CC(=O)O)NC1=O` [KUTZNERIDE 4], the MIC in test [1] was 120 µM (≈ 102 µg/mL); against Drechslera, more than 590 µM; against Staphylococcus aureus it was 140 µM (≈ 119 µg/mL); in the test with Fusarium culmorum it was more than 590 µM. Moreover, the result (in the test with Aspergillus fumigatus; in test [2]; in the test on Candida albicans) was inactive.
Take `COC[C@@H]1NC(=O)[C@@H]2CCC=NN2C(=O)[C@H](C(C)(C)C)OC(=O)[C@@H](C2(C)CC2)NC(=O)[C@@H]2C[C@@]3(O)c4ccc(Cl)c(Cl)c4N[C@H]3N2C(=O)[C@@H]([C@@H](O)CC(=O)O)NC1=O` [KUTZNERIDE 9]: the MIC in test [1] is 230 µM (≈ 196 µg/mL); in the test on Drechslera, more than 230 µM; against Staphylococcus aureus, 60 µM (≈ 51.2 µg/mL); with Fusarium culmorum, more than 230 µM.
In the case of `COC[C@@H]1NC(=O)[C@@H]2CCCNN2C(=O)[C@H](C(C)C)OC(=O)[C@@H](C2(C)CC2)NC(=O)[C@@H]2C[C@@]3(O)c4ccc(Cl)c(Cl)c4N[C@H]3N2C(=O)[C@@H]([C@@H](O)CC(=O)O)NC1=O` [KUTZNERIDE 7], the MIC is 180 µM (≈ 151 µg/mL) in test [1], more than 420 µM in the test with Drechslera, 120 µM (≈ 101 µg/mL) against Staphylococcus aureus and more than 420 µM in the test on Fusarium culmorum.
Turning to `COC[C@@H]1NC(=O)[C@@H]2CCCNN2C(=O)[C@H](C(C)(C)C)OC(=O)[C@@H](C2(C)CC2)NC(=O)[C@@H]2C[C@@]3(O)c4ccc(Cl)c(Cl)c4N[C@H]3N2C(=O)[C@@H]([C@@H](O)CC(=O)O)NC1=O` [KUTZNERIDE 1], the minimal inhibitory concentration (MIC) in test [1] was 60 µM (≈ 51.3 µg/mL); with Drechslera, 230 µM (≈ 197 µg/mL); in the test on Staphylococcus aureus, 12 µM (≈ 10.3 µg/mL); against Fusarium culmorum it was 210 µM (≈ 179 µg/mL). In addition, the result (in the test on Aspergillus fumigatus; in test [2]; in the test on Candida albicans) was inactive.

For the origin of these results see ChEMBL document CHEMBL1158134, “Low-abundance kutznerides from Kutzneria sp. 744” (2006).
